Source: ChEMBL document CHEMBL3739331, “Synthesis and Bioactivities of Kanamycin B-Derived Cationic Amphiphiles” (J Med Chem, 2015)
Values after ≈ are worked out from the molar mass of the structure shown. Active and inactive are the calls of the source. No cut-off for these calls is given here.

Key:
[1] = Hemolytic activity against mouse RBC at 7.8 ug/ml after 60 mins; type: ADME, cell-based, Erythrocyte; conditions: red blood cells, read-out: Activity
[2] = Hemolytic activity against mouse RBC at 62.5 ug/ml after 60 mins; type: ADME, cell-based, Erythrocyte; conditions: red blood cells, read-out: Activity
[3] = Hemolytic activity against mouse RBC at 100 to 500 ug/ml after 60 mins; type: ADME, cell-based; conditions: erythrocyte, 1 h
Klebsiella pneumoniae = assay: Antibacterial activity against Klebsiella pneumoniae ATCC 27736 by microdilution method; type: functional
Method in brief: (§1)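 Broth microdilution MIC against the named bacterial strain, reported in μg/mL; each determination run at least in duplicate.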

[4] = Activity of AAC(3)-4 (unknown origin) assessed as compound acetylation activity by Ellman's method
Bacillus subtilis = assay: Antibacterial activity against Bacillus subtilis 168 by microdilution method; type: functional; conditions: subsp. subtilis str. 168; method in brief: as §1
Staphylococcus aureus [5] = assay: Antibacterial activity against methicillin-resistant Staphylococcus aureus by microdilution method; type: functional
Method in brief: (§2)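 Broth microdilution MIC, in μg/mL, against a panel of Gram-positive and Gram-negative strains. Run at least in duplicate.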

[6] = tested on: Mycolicibacterium smegmatis; assay: Antibacterial activity against Mycobacterium smegmatis MC2 155 by microdilution method; type: functional; conditions: str. MC2 155; method in brief: as §2
Staphylococcus aureus [7] = assay: Antibacterial activity against Staphylococcus aureus ATCC 29213 by microdilution method; type: functional; method in brief: as §1
Staphylococcus aureus [8] = assay: Antibacterial activity against Staphylococcus aureus NRS382 (USA 100) by microdilution method; type: functional; method in brief: as §1
Staphylococcus aureus [9] = assay: Antibacterial activity against Staphylococcus aureus NRS383 (USA 200) by microdilution method; type: functional; method in brief: as §1
Staphylococcus aureus [10] = assay: Antibacterial activity against Staphylococcus aureus NRS385 (USA 300) by microdilution method; type: functional; method in brief: as §2
Staphylococcus aureus [11] = assay: Antibacterial activity against Staphylococcus aureus NRS22 (USA 600) by microdilution method; type: functional; method in brief: as §1
[12] = tested on: Staphylococcus epidermidis; assay: Antibacterial activity against Staphylococcus epidermidis ATCC 12228 by microdilution method; type: functional; method in brief: as §1
Enterococcus = assay: Antibacterial activity against vancomycin-resistant Enterococcus by microdilution method; type: functional; method in brief: as §2
Acinetobacter baumannii = assay: Antibacterial activity against Acinetobacter baumannii ATCC 19606 by microdilution method; type: functional; method in brief: as §1
Enterobacter cloacae = assay: Antibacterial activity against Enterobacter cloacae ATCC 13047 by microdilution method; type: functional; method in brief: as §1
Escherichia coli = assay: Antibacterial activity against Escherichia coli MC1061 by microdilution method; type: functional; method in brief: as §2
Pseudomonas aeruginosa = assay: Antibacterial activity against Pseudomonas aeruginosa ATCC 27853 by microdilution method; type: functional; method in brief: as §1
Salmonella enterica = assay: Antibacterial activity against Salmonella enterica ATCC 14028 by microdilution method; type: functional; method in brief: as §1
[13] = tested on: Bacillus subtilis subsp. subtilis str. 168; assay: Activity of Bacillus subtilis 168 APH(2'')-1a assessed as compound phosphorylation activity by Ellman's method
[14] = Activity of AAC(6')-1e/APH(2'')-1a (unknown origin) assessed as compound acetylation activity by Ellman's method
Serratia marcescens = assay: Activity of Serratia marcescens AAC(6')-2d assessed as compound acetylation activity by Ellman's method
[15] = tested on: Mycobacterium tuberculosis; assay: Activity of Mycobacterium tuberculosis AAC(2')-1c assessed as compound acetylation activity by Ellman's method
[16] = tested on: Mycobacterium tuberculosis; assay: Activity of Mycobacterium tuberculosis Eis assessed as compound acetylation activity by Ellman's method
Candida albicans [17] = assay: Antifungal activity against azole-resistant Candida albicans ATCC 10231 after 48 hrs by microbroth dilution method; type: functional; conditions: ATCC 10231, 48 h
Method in brief: (§3)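 Yeast MIC by broth microdilution, run in duplicate. The aminoglycoside compounds are read as MIC-0 (complete inhibition). Azoles are read as MIC-2 (50% inhibition).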

Candida albicans [18] = assay: Antifungal activity against azole-resistant Candida albicans ATCC 64124 after 48 hrs by microbroth dilution method; type: functional; conditions: ATCC 64124, 48 h; method in brief: as §3
Candida albicans [19] = assay: Antifungal activity against azole-susceptible Candida albicans ATCC MYA-2876 after 48 hrs by microbroth dilution method; type: functional; conditions: ATCC MYA-2876, 48 h; method in brief: as §3
Candida albicans [20] = assay: Antifungal activity against azole-resistant Candida albicans ATCC 90819 after 48 hrs by microbroth dilution method; type: functional; conditions: ATCC 90819, 48 h; method in brief: as §3
Candida albicans [21] = assay: Antifungal activity against azole-susceptible Candida albicans ATCC MYA-2310 after 48 hrs by microbroth dilution method; type: functional; conditions: ATCC MYA-2310, 48 h; method in brief: as §3
Candida albicans [22] = assay: Antifungal activity against azole-resistant Candida albicans MYA-1237 after 48 hrs by microbroth dilution method; type: functional; conditions: MYA-1237, 48 h; method in brief: as §3
Candida albicans [23] = assay: Antifungal activity against azole-resistant Candida albicans MYA-1003 after 48 hrs by microbroth dilution method; type: functional; conditions: MYA-1003, 48 h; method in brief: as §3
Aspergillus nidulans = assay: Antifungal activity against Aspergillus nidulans ATCC 38163 after 48 hrs by microbroth dilution method; type: functional; conditions: ATCC 38163, 48 h
Method in brief: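 Filamentous fungus MIC by broth microdilution, run in duplicate. All compounds are read as MIC-0 (complete inhibition).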

For `CCCCCCCCCCCCCCCCSC[C@@H]1O[C@@H](O[C@@H]2[C@@H](O)[C@H](O[C@@H]3O[C@@H](CN)[C@H](O)[C@@H](O)[C@@H]3N)[C@@H](N)C[C@H]2N)[C@@H](O)[C@H](N)[C@H]1O` (stereo in doubt), the hemolysis at 1 h, 7.8 ug/ml [1] was 16%, the hemolysis at 1 h, 62.5 ug/ml [2] was 81% and the Activity [3] was “Toxic”. The MIC (Klebsiella pneumoniae) was > 128 µg/mL, the Activity [4] was “inactive” and the MIC (Bacillus subtilis) was > 128 µg/mL. The MIC (Staphylococcus aureus [5]) was > 128 µg/mL, the MIC [6] was 8 µg/mL (≈ 11 µM) and the MIC (Staphylococcus aureus [7]) was > 128 µg/mL. The MIC (Staphylococcus aureus [8]) was 128 µg/mL (≈ 177 µM), the MIC (Staphylococcus aureus [9]) was > 128 µg/mL and the MIC (Staphylococcus aureus [10]) was > 128 µg/mL. The MIC (Staphylococcus aureus [11]) was 128 µg/mL (≈ 177 µM), the MIC [12] was > 128 µg/mL and the MIC (Enterococcus) was 128 µg/mL (≈ 177 µM). For the same compound, the MIC (Acinetobacter baumannii) was > 128 µg/mL, the MIC (Enterobacter cloacae) was > 128 µg/mL and the MIC (Escherichia coli) was > 128 µg/mL. For the same compound, the MIC (Pseudomonas aeruginosa) was > 128 µg/mL, the MIC (Salmonella enterica) was > 128 µg/mL and the Activity [13] was “inactive”. For the same compound, the Activity [14] was “inactive”, the Activity (Serratia marcescens) was “inactive” and the Activity [15] was “inactive”. The Activity [16] was “inactive”, the MIC (Candida albicans [17]) was 3.9 µg/mL (≈ 5.39 µM) and the MIC (Candida albicans [18]) was 3.9 µg/mL (≈ 5.39 µM). It also gave an MIC (Candida albicans [19]) of 3.9 µg/mL (≈ 5.39 µM), an MIC (Candida albicans [20]) of 3.9 µg/mL (≈ 5.39 µM) and an MIC (Candida albicans [21]) of 3.9 µg/mL (≈ 5.39 µM). For the same compound, the MIC (Candida albicans [22]) was 3.9 µg/mL (≈ 5.39 µM), the MIC (Candida albicans [23]) was 3.9 µg/mL (≈ 5.39 µM) and the MIC (Aspergillus nidulans) was 1.95 µg/mL (≈ 2.69 µM).
